ChEMBL document CHEMBL3351942, “Rexinoids isolated from Sophora tonkinensis with a gene expression profile distinct from the synthetic rexinoid bexarotene” (J Nat Prod, 2014)
Calls of active or inactive are those of the source. The calls are words filed in the database; no cut-off is given here.

Tests used:
[1] = target: T1, Retinoic acid receptor RXR-alpha (Homo sapiens) (UniProt P19793); assay: (§1) Agonist activity at human RXR-alpha expressed in HEK293 cells coexpressing with pCMX-beta-gal after 24 to 48 hrs by luciferase reporter gene assay; type: cell-based
T1 sequence (whole entry): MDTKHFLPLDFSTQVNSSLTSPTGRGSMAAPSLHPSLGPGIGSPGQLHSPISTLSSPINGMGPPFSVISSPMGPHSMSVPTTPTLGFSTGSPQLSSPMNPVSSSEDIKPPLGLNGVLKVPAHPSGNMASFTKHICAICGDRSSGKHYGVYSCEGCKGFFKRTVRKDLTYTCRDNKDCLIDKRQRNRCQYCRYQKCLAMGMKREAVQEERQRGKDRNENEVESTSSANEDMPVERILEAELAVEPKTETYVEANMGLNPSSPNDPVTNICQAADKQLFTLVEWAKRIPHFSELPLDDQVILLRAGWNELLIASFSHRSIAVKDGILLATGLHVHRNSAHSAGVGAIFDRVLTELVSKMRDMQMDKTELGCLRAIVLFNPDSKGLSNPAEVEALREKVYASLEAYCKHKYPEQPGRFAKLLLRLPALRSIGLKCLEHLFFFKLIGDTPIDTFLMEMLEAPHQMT
Procedure, shortened: (§2)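 HEK293 cells transfected by calcium phosphate with 60 ng pCMX-hRXR-α, 150 ng CRBPII-tk-Luc and 30 ng pCMX-β-gal plus carrier pUC18 (600 ng DNA per well). After 8 h the cells were washed and exposed to compound in medium with 10% FBS for 24−48 h. Luciferase was normalized to β-galactosidase. Triplicate or quadruplicate; representative of three independent experiments; EC50 from dose-response.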

[2] = target: T1, Retinoic acid receptor RXR-alpha (Homo sapiens); assay: Agonist activity at human RXR-alpha expressed in HEK293 cells coexpressing with pCMX-beta-gal at 10 uM after 24 to 48 hrs by luciferase reporter gene assay; type: cell-based
RAW264.7 [3] = assay: Activation of RXR/LXR heterodimer in mouse RAW264.7 cells assessed as potentiation of T0901317-induced increase in ABCA1 mRNA level at 1 uM by quantitative RT-PCR analysis; type: cell-based
Procedure, shortened: (§3)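 RAW264.7 macrophages in DMEM/10% FBS, exposed 24 h with or without LXR agonist T0901317; ABCA1 mRNA by SYBR green qRT-PCR, β-actin-normalized, fold vs vehicle; means ± SD of three determinants, one of three independent experiments; one-way ANOVA, Bonferroni.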

F9 [4] = assay: Activation of RXR/RAR heterodimer in mouse F9 cells assessed as increase in CYP26A1 mRNA level at 1 uM by quantitative RT-PCR analysis; type: cell-based
Procedure, shortened: (§4)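 F9 teratocarcinoma cells on 0.2% gelatin-coated dishes in DMEM/10% FBS; 24 h exposure with or without atRA (0.1 μM). CYP26A1 mRNA by qRT-PCR normalized to β-actin, fold vs vehicle; means ± SD of three determinants, one of three experiments; ANOVA/Bonferroni.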

[5] = target: T2, Peroxisome proliferator-activated receptor delta (Mus musculus) (UniProt P35396); assay: Activation of PPARdelta in mouse C2C12 cells assessed as induction of ANGPTL4 mRNA expression at 1 uM after 24 hrs by quantitative RT-PCR analysis; type: cell-based
T2 sequence (whole entry): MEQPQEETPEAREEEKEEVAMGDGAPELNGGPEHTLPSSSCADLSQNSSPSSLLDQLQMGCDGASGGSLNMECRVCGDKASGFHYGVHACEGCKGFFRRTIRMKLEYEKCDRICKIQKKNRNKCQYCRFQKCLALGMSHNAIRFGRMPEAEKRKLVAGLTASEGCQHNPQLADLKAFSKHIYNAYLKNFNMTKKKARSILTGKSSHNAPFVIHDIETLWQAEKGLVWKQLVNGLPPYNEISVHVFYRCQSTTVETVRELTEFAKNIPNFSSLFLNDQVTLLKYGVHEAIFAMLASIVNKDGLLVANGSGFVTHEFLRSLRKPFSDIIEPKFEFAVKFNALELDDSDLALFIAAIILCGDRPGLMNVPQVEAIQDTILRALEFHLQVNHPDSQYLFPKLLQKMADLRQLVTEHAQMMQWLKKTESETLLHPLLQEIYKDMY
Procedure, shortened: (§5)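 Differentiated C2C12 myotubes (2% horse serum, 5 days) exposed 24 h with or without PPARδ agonist GW501516 (1 μM). mRNA quantified by SYBR green real-time RT-PCR, normalized to β-actin by delta-delta Ct, and expressed as fold induction vs vehicle; means ± SD of four determinants from one of two independent experiments; one-way ANOVA with Bonferroni.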

[6] = Activation of LXR in mouse C2C12 cells assessed as induction of ApoD mRNA expression at 1 uM after 24 hrs in presence of T0901317 by quantitative RT-PCR analysis; type: cell-based
Procedure, shortened: (§6)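 C2C12 myoblasts grown in DMEM/10% FBS, differentiated at confluence in 2% horse serum, medium changed every other day for 5 days; myotubes treated 24 h with or without T0901317 (1 μM). Total RNA, DNase-treated, oligo(dT) RT from 0.5 μg, SYBR green qPCR; normalized to β-actin (delta-delta Ct), fold over vehicle; mean ± SD of four determinants, one of two experiments.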

3T3-L1 = assay: Activation of PPARgamma/RXR heterodimer in mouse 3T3-L1 cell assessed as induction of adipogenesis at 1 uM after 6 days by Oil red O-staining; type: cell-based
Procedure, shortened: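 3T3-L1 cells grown to confluence, 2 days later induced 48 h with 10% FBS, 5 μg/mL insulin, 0.25 μM dexamethasone, 0.5 mM IBMX, then 48 h insulin-only medium; compounds in DMSO added to postdifferentiation medium for 4 days. Formalin-fixed (10%, 1 h, RT), stained with Oil red O, washed, visualized.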

[7] = target: T2, Peroxisome proliferator-activated receptor delta (Mus musculus); assay: Activation of PPARdelta in mouse C2C12 cells assessed as induction of FABP3 mRNA expression at 1 uM after 24 hrs by quantitative RT-PCR analysis; type: cell-based; procedure, shortened: as §5
[8] = Activation of LXR in mouse C2C12 cells assessed as induction of lipoprotein lipase mRNA expression at 1 uM after 24 hrs by quantitative RT-PCR analysis; type: cell-based; procedure, shortened: as §6
F9 [9] = assay: Activation of RXR/RAR heterodimer in mouse F9 cells assessed as increase in CYP26A1 mRNA level at 1 uM by quantitative RT-PCR analysis in presence of atRA; type: cell-based; procedure, shortened: as §4
[10] = target: T2, Peroxisome proliferator-activated receptor delta (Mus musculus); assay: Activation of PPARdelta in mouse C2C12 cells assessed as induction of FABP3 mRNA expression at 1 uM after 24 hrs in presence of GW501516 by quantitative RT-PCR analysis; type: cell-based; procedure, shortened: as §5
Homo sapiens = species on record: Homo sapiens; assay: Activation of RXR/VDR heterodimer in human hepatoma cells assessed as increase in CYP24A1 mRNA level at 1 uM by quantitative RT-PCR analysis; type: cell-based
Procedure, shortened: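 HLE hepatoma cells treated 24 h with or without VD3 (0.1 μM); CYP24A1 mRNA by SYBR green qRT-PCR normalized to β-actin (delta-delta Ct), fold over vehicle; means ± SD of three determinants, representative of three experiments.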

[11] = Activation of LXR in mouse C2C12 cells assessed as induction of ApoE mRNA expression at 1 uM after 24 hrs in presence of T0901317 by quantitative RT-PCR analysis; type: cell-based; procedure, shortened: as §6
[12] = Activation of LXR in mouse C2C12 cells assessed as induction of ABCA1 mRNA expression at 1 uM after 24 hrs in presence of T0901317 by quantitative RT-PCR analysis; type: cell-based; procedure, shortened: as §6
[13] = Activation of LXR in mouse C2C12 cells assessed as induction of lipoprotein lipase mRNA expression at 1 uM after 24 hrs in presence of T0901317 by quantitative RT-PCR analysis; type: cell-based; procedure, shortened: as §6
[14] = target: T2, Peroxisome proliferator-activated receptor delta (Mus musculus); assay: Activation of PPARdelta in mouse C2C12 cells assessed as induction of CPT1A mRNA expression at 1 uM after 24 hrs by quantitative RT-PCR analysis; type: cell-based; procedure, shortened: as §5
RAW264.7 [15] = assay: Activation of RXR/LXR heterodimer in mouse RAW264.7 cells assessed as increase in ABCA1 mRNA level at 1 uM by quantitative RT-PCR analysis; type: cell-based; procedure, shortened: as §3
[16] = Activation of LXR in mouse C2C12 cells assessed as induction of FAS mRNA expression at 1 uM after 24 hrs in presence of T0901317 by quantitative RT-PCR analysis; type: cell-based; procedure, shortened: as §6
[17] = Activation of LXR in mouse C2C12 cells assessed as induction of SREBP1 mRNA expression at 1 uM after 24 hrs in presence of T0901317 by quantitative RT-PCR analysis; type: cell-based; procedure, shortened: as §6
[18] = target: T3, Retinoic acid receptor RXR-alpha (Homo sapiens, UniProt P19793); assay: as §1; type: cell-based; procedure, shortened: as §2
T3 sequence (P19793 whole entry): T1 sequence (whole entry)

[19] = target: T1, Retinoic acid receptor RXR-alpha (Homo sapiens); assay: Agonist activity at human RXR-alpha expressed in HEK293 cells coexpressing with pCMX-beta-gal at 10 uM after 24 to 48 hrs by luciferase reporter gene assay in presence of PA452 pan-antagonist; type: cell-based
Procedure, shortened: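 RXRα reporter in HEK293: cotransfected with RXRα expression vector, luciferase reporter and pCMX-β-gal. Eight hours after transfection, cells were treated with test compound at 10 μM with or without the RXR pan-antagonist PA452 (10 μM). Luciferase was normalized to β-galactosidase. Means ± SD of three determinants; representative of three experiments; one-way ANOVA with Bonferroni's t-test.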

[20] = target: T1, Retinoic acid receptor RXR-alpha (Homo sapiens); assay: Binding affinity to RXRalpha (unknown origin) by receptor-SRC1 cofactor complex formation assay
Procedure, shortened: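 Ligand-dependent binding of RXR isotype to coactivator SRC-1 in an NR cofactor kit, detected with HRP-conjugated anti-RXR antibody at OD450. The full agonist CD3254 defined 100% and vehicle 0%. Efficacy was taken as maximum B/Bmax% and potency as EC50.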

Compound: C=C1C(=O)O[C@H]2C[C@@H](C)[C@@H]3C=CC(=O)[C@@]3(C)[C@@H](OC(C)=O)[C@H]12
- ED50 [1]: 4.9 µM

Compound: C=CCc1ccc(O)c(-c2ccc(O)c(CC=C)c2)c1
- ED50 [1]: 11.8 µM

Compound: CC/C=C\C/C=C\C/C=C\C/C=C\C/C=C\C/C=C\CCC(=O)O
- ED50 [1]: 50 µM

Compound: CC(C)=CCc1cc([C@@H]2CC(=O)c3ccc(O)c(CC=C(C)C)c3O2)cc(CC=C(C)C)c1O
- Activity [2]: inactive

Compound: C=C(c1ccc(C(=O)O)cc1)c1cc2c(cc1C)C(C)(C)CCC2(C)C
- Activity (RAW264.7 [3]): Active
- Activity (F9 [4]): Active
- Activity [5]: Active
- Activity [6]: Active
- Activity (3T3-L1): Active
- Activity [7]: Active
- Activity [8]: inactive
- Activity (F9 [9]): Active
- Activity [10]: Active
- Activity (Homo sapiens): Active
- Activity [11]: Active
- Activity [12]: Active
- Activity [13]: inactive
- Activity [14]: Active
- Activity (RAW264.7 [15]): Active
- Activity [16]: Active
- Activity [17]: Active

Compound: CC(C)CCC[C@@H](C)CCC[C@@H](C)CCCC(C)CC(=O)O (stereo partly specified)
- ED50 [1]: 3 µM

Compound: CC(C)=CCc1cc([C@@H]2CC(=O)c3ccc(O)c(CC=C(C)C)c3O2)cc2c1OC(C)(C)C(O)C2 (stereo partly specified)
- Activity [1]: Dose-dependent effect
- EC50 [18]: 0.78 µM
- Activity [19]: inactive
- Activity [20]: inactive
